According to ChEMBL document CHEMBL3045020, “Insect antifeedant activity of flavones and chromones against Spodoptera litura” (2003):

What follows are molecules tested on Spodoptera litura (assay: Antifeedant activity against Spodoptera litura F. by choice leaf disk assay).
Format: functional
Summary of the method: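 Antifeedant value calculated from the rate of leaf consumption. A straight line was fitted to the bioassay points to obtain the ED50.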

Question: With O=c1cc(-c2ccccc2)oc2ccccc12 [FLAVONE] as the molecule, how does the ED50 read?
Answer: The ED50 was 0.11 umol/cm2.

Question: COc1cc2oc(-c3ccccc3)cc(=O)c2c(O)c1OC [MOSLOFLAVONE] was tested. Which ED50 did it give?
Answer: The ED50 was greater than 10 umol/cm2.

Question: For COc1ccc2oc(-c3ccccc3)cc(=O)c2c1 [6-METHOXYFLAVONE], which ED50 is on record?
Answer: The ED50 was 0.15 umol/cm2.

Question: Which ED50 does the source give for O=c1cc(-c2ccccc2)oc2cc(O)c(O)c(O)c12 [BAICALEIN] here?
Answer: The ED50 was 0.96 umol/cm2.

Question: For COc1ccc2c(=O)cc(C)oc2c1, which ED50 is on record?
Answer: The ED50 was greater than 10 umol/cm2.

Question: For O=c1cc(-c2ccc(O)cc2)oc2cc(O)cc(O)c12 [APIGENIN], which ED50 is on record?
Answer: The ED50 was greater than 10 umol/cm2.

Question: How did the ED50 turn out when O=c1cc(-c2ccccc2)oc2cc(O)ccc12 [7-HYDROXYFLAVONE] was run?
Answer: Its ED50 is greater than 10 umol/cm2.

Question: For COc1ccc(-c2cc(=O)c3c(OC)c(OC)c(OC)c(OC)c3o2)cc1 [TANGERETIN], which ED50 is on record?
Answer: The ED50 was 0.28 umol/cm2.

Question: With O=c1cc(-c2ccccc2)oc2cc(O)cc(O)c12 [CHRYSIN] as the molecule, how does the ED50 read?
Answer: Its ED50 is 2.5 umol/cm2.

Question: O=c1cc(-c2ccccc2)oc2ccc(O)cc12 [6-HYDROXYFLAVONE] was tested. Which ED50 did it give?
Answer: The ED50 was greater than 10 umol/cm2.

Question: For COc1ccc(-c2cc(=O)c3c(OC)c(OC)c(OC)c(OC)c3o2)cc1OC [NOBILETIN], which ED50 is on record?
Answer: The ED50 was 5.6 umol/cm2.

Question: With COc1ccc2c(=O)cc(-c3ccccc3)oc2c1 [7-METHOXYFLAVONE] as the molecule, how does the ED50 read?
Answer: The ED50 was 0.059 umol/cm2.

Question: Which ED50 does the source give for O=c1cc(-c2ccc(O)c(O)c2)oc2cc(O)cc(O)c12 [LUTEOLIN] here?
Answer: Its ED50 is greater than 10 umol/cm2.

Question: COc1cc2oc(C)cc(=O)c2c(OC)c1OC was tested. Which ED50 did it give?
Answer: Its ED50 is 0.41 umol/cm2.

Question: How did the ED50 turn out when Cc1ccc2oc(-c3ccccc3)cc(=O)c2c1 [6-METHYLFLAVONE] was run?
Answer: The ED50 was 0.035 umol/cm2.

Question: With COc1c(O)cc2oc(-c3ccccc3)cc(=O)c2c1O [OROXYLIN A] as the molecule, how does the ED50 read?
Answer: The ED50 was greater than 10 umol/cm2.

Question: For O=c1ccoc2ccccc12 [CHROMONE], which ED50 is on record?
Answer: Its ED50 is 0.168 umol/cm2.

Question: How did the ED50 turn out when COc1cc(O)c2c(=O)cc(-c3ccccc3)oc2c1O [ISOWOGONIN] was run?
Answer: Its ED50 is greater than 10 umol/cm2.

Question: With O=c1cc(-c2ccccc2)oc2c(O)c(O)cc(O)c12 [NORWOGONIN] as the molecule, how does the ED50 read?
Answer: Its ED50 is 1.52 umol/cm2.

Question: For Cc1ccc2c(=O)cc(C)oc2c1 [2,7-DIMETHYLCHROMONE], which ED50 is on record?
Answer: Its ED50 is 0.102 umol/cm2.

Question: Which ED50 does the source give for COc1c(O)cc(O)c2c(=O)cc(-c3ccccc3)oc12 [WOGONIN] here?
Answer: The ED50 was 2 umol/cm2.

Question: How did the ED50 turn out when COc1ccc(-c2oc3c(OC)c(OC)c(OC)c(O)c3c(=O)c2OC)cc1 [5-HYDROXYAURANETIN] was run?
Answer: The ED50 was 0.11 umol/cm2.

Question: COc1cc(OC)c2c(=O)cc(C)oc2c1 was tested. Which ED50 did it give?
Answer: Its ED50 is greater than 10 umol/cm2.

Question: COc1ccc2c(=O)ccoc2c1 [7-METHOXYCHROMONE] was tested. Which ED50 did it give?
Answer: The ED50 was 0.096 umol/cm2.
